In ChEMBL document CHEMBL4130356, “Design, synthesis and 2D QSAR study of novel pyridine and quinolone hydrazone derivatives as potential antimicrobial and antitubercular agents” (Eur J Med Chem, 2017):
≈ marks a conversion by molar mass, not a printed value. Calls of active or inactive are those of the source. No cut-off for these calls is given here.

Experiments:
Aspergillus fumigatus [1] = experiment: Antimicrobial activity against Aspergillus fumigatus RCMB 02568 assessed as diameter of zone inhibition at 100 ug/ml after 48 hrs by agar well diffusion assay; format: functional; conditions: for zone of inhibition at 100 µg/mL: RCMB 02568, 48 h, read-out: DIZ
In short: (§1)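 Agar well diffusion on malt agar plates seeded with the fungus, using 1 cm wells. Plates were held at 4°C for 1 h for diffusion, then incubated at 28°C. Inhibition zone diameters were measured at 48 h. Amphotericin B was the positive control. Run in triplicate, with the mean zone reported.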

Candida albicans [2] = experiment: Antimicrobial activity against Candida albicans RCMB 05036 assessed as diameter of zone inhibition at 100 ug/ml after 48 hrs by agar well diffusion assay; format: functional; conditions: for zone of inhibition at 100 µg/mL: RCMB 05036, 48 h, read-out: DIZ; in short: as §1
Staphylococcus aureus [3] = experiment: Antimicrobial activity against Staphylococcus aureus RCMB 010028 assessed as diameter of zone inhibition at 100 ug/ml after 24 hrs by agar well diffusion assay; format: functional; conditions: for zone of inhibition at 100 µg/mL: RCMB 010028, 24 h, read-out: DIZ
In short: (§2)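 Agar well diffusion on nutrient agar plates seeded with the bacterium, using 1 cm wells. Plates were held at 4°C for 1 h for diffusion, then incubated at 37°C. Inhibition zone diameters were measured at 24 h. Ciprofloxacin was the positive control. Run in triplicate, with the mean zone reported.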

Streptococcus pneumoniae [4] = experiment: Antimicrobial activity against Streptococcus pneumoniae RCMB 010010 assessed as diameter of zone inhibition at 100 ug/ml after 24 hrs by agar well diffusion assay; format: functional; conditions: for zone of inhibition at 100 µg/mL: RCMB 010010, 24 h, read-out: DIZ; in short: as §2
Escherichia coli [5] = experiment: Antimicrobial activity against Escherichia coli RCMB 010052 assessed as diameter of zone inhibition at 100 ug/ml after 24 hrs by agar well diffusion assay; format: functional; conditions: for zone of inhibition at 100 µg/mL: RCMB 010052, 24 h, read-out: DIZ; in short: as §2
[6] = test system: Mycobacterium tuberculosis; experiment: Antimycobacterial activity against Mycobacterium tuberculosis RCMB 010126 clinical isolate after 7 days by MABA; format: functional
In short: (§3)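 Inoculum from fresh LJ culture resuspended in 7H9-S broth with casitone, glycerol and OADC, adjusted to McFarland No. 1 and diluted 1:20. Serial two-fold compound dilutions in 7H9-S; isoniazid reference. Incubated 7 days at 37°C in air, then Alamar blue added and incubated overnight. Percent inhibition = 1 − (test well/growth-control mean) × 100; MIC = lowest concentration preventing blue-to-pink change.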

[7] = test system: Mycobacterium tuberculosis; experiment: Antimycobacterial activity against Mycobacterium tuberculosis RCMB 010126 clinical isolate assessed as inhibition zone after 7 days by MABA; format: functional; in short: as §3
Pseudomonas aeruginosa [8] = conditions: RCMB 010043, 100 ug/ml
Streptococcus pneumoniae [9] = experiment: Antimicrobial activity against Streptococcus pneumoniae RCMB 010010 after 24 hrs by serial dilution method; format: functional; conditions: RCMB 010010, 24 h
In short: (§4)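 Serial twofold dilution in microtiter plates starting from a 100 mmol stock in DMSO; final concentrations 125 down to 0.12 […]. Incubated at 37°C and read on a microplate reader after 24 h. Ciprofloxacin was the reference. Run in triplicate, with the average taken. MIC was the lowest concentration inhibiting growth.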

Staphylococcus aureus [10] = experiment: Antimicrobial activity against Staphylococcus aureus RCMB 010028 after 24 hrs by serial dilution method; format: functional; conditions: RCMB 010028, 24 h; in short: as §4
Pseudomonas aeruginosa [11] = conditions: RCMB 010043
Escherichia coli [12] = experiment: Antimicrobial activity against Escherichia coli RCMB 010052 after 24 hrs by serial dilution method; format: functional; conditions: RCMB 010052, 24 h; in short: as §4
Candida albicans [13] = experiment: Antimicrobial activity against Candida albicans RCMB 05036 after 48 hrs by serial dilution method; format: functional; conditions: RCMB 05036, 48 h
In short: as §4, with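 “28°C” for “37°C”, “48” for “24”, “Amphotericin B” for “Ciprofloxacin”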

Aspergillus fumigatus [14] = experiment: Antimicrobial activity against Aspergillus fumigatus RCMB 02568 after 48 hrs by serial dilution method; format: functional; conditions: RCMB 02568, 48 h
In short: as §4, with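 “28°C” for “37°C”, “48” for “24”, “Amphotericin B” for “Ciprofloxacin”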

[15] = Mycobacterium tuberculosis, RCMB 010126, 168 h

Row | SMILES | diameter of the inhibition zone (DIZ) (Aspergillus fumigatus [1]) | diameter of the inhibition zone (DIZ) (Candida albicans [2]) | diameter of the inhibition zone (DIZ) (Staphylococcus aureus [3]) | diameter of the inhibition zone (DIZ) (Streptococcus pneumoniae [4]) | diameter of the inhibition zone (DIZ) (Escherichia coli [5]) | MIC [6, 15] [µg/mL] | inhibition zone (IZ) [7] | DIZ (Pseudomonas aeruginosa [8]) | MIC (Streptococcus pneumoniae [9]) [µg/mL] | zone of inhibition at 100 µg/mL (Staphylococcus aureus [3]) [mm] | zone of inhibition at 100 µg/mL (Streptococcus pneumoniae [4]) [mm] | MIC (Staphylococcus aureus [10]) [µg/mL] | zone of inhibition at 100 µg/mL (Aspergillus fumigatus [1]) [mm] | zone of inhibition at 100 µg/mL (Candida albicans [2]) [mm] | zone of inhibition at 100 µg/mL (Escherichia coli [5]) [mm] | MIC (Pseudomonas aeruginosa [11]) | MIC (Escherichia coli [12]) [µg/mL] | MIC (Candida albicans [13]) [µg/mL] | MIC (Aspergillus fumigatus [14]) [µg/mL] | MIC [6]
1 | Cc1nc(-c2ccc(Cl)cc2)ccc1C(=O)N/N=C/c1ccc(Cl)cc1 | inactive | inactive | inactive | inactive | inactive | 12.5 (≈ 32.5 µM) | 36.24 mm | inactive | – | – | – | – | – | – | – | – | – | – | – | –
2 | CC1(C)S[C@@H]2[C@H](NC(=O)[C@H](N)c3ccccc3)C(=O)N2[C@H]1C(=O)O [AMPICILLIN] | – | – | – | – | – | – | – | – | 0.98 (≈ 2.8 µM) | 27.4 | 23.8 | 0.98 (≈ 2.8 µM) | – | – | – | – | – | – | – | –
3 | O=C(N/N=C/c1ccc(F)cc1)c1c[nH]c2cc(Cl)ccc2c1=O | – | – | – | – | – | 12.5 (≈ 36.3 µM) | 36.42 mm | inactive | – | 16.2 | 16.9 | – | 16.8 | 14.4 | 12.5 | – | – | – | – | –
4 | Cc1ccc(/C=N/NC(=O)c2ccc(-c3ccc(Cl)cc3)nc2C)cc1 | inactive | inactive | inactive | inactive | inactive | 49.9 (≈ 137 µM) | 26.35 mm | inactive | – | – | – | – | – | – | – | – | – | – | – | –
5 | O=C(N/N=C/c1ccc(Cl)cc1Cl)c1c[nH]c2ccc(Cl)cc2c1=O | – | – | – | – | – | 99.8 (≈ 253 µM) | 18.3 mm | inactive | 7.81 (≈ 19.8 µM) | 15.7 | 17.5 | 15.6 (≈ 39.6 µM) | 16.9 | 14.1 | 20.7 | inactive | 1.95 (≈ 4.94 µM) | 62.5 (≈ 158 µM) | 15.6 (≈ 39.6 µM) | –
6 | O=C(N/N=C/c1ccc(F)cc1)c1c[nH]c2ccc(Cl)cc2c1=O | – | – | – | – | – | – | inactive | inactive | 15.6 (≈ 45.5 µM) | 10.6 | 12.4 | 31.2 (≈ 90.9 µM) | 11.3 | 10.3 | 12.7 | inactive | 62.5 (≈ 182 µM) | 31.2 (≈ 90.9 µM) | 15.6 (≈ 45.5 µM) | inactive
7 | O=C(N/N=C/c1ccc(Cl)cc1)c1c[nH]c2ccc(Cl)cc2c1=O | – | – | – | – | – | 99.8 (≈ 277 µM) | 17.8 mm | inactive | 15.6 (≈ 43.4 µM) | 15.3 | 17.3 | 31.2 (≈ 86.8 µM) | 16.3 | 13.6 | 20.6 | inactive | 1.95 (≈ 5.41 µM) | 62.5 (≈ 174 µM) | 31.2 (≈ 86.8 µM) | –
8 | COc1ccc(/C=N/NC(=O)c2c[nH]c3cc(Cl)ccc3c2=O)cc1OC | – | – | – | – | – | – | inactive | inactive | 15.6 (≈ 40.5 µM) | 20.6 | 17.3 | 1.95 (≈ 5.05 µM) | 20.3 | 16.2 | 20.3 | inactive | 3.9 (≈ 10.1 µM) | 31.2 (≈ 81 µM) | 3.9 (≈ 10.1 µM) | inactive
9 | Cc1nc(-c2ccc(Cl)cc2)ccc1C(=O)N/N=C/c1ccc(Cl)cc1Cl | – | – | – | – | – | 12.5 (≈ 29.8 µM) | 35.38 mm | inactive | 1.95 (≈ 4.66 µM) | 19.3 | 21.3 | 3.9 (≈ 9.31 µM) | 19.3 | 17.4 | 21.3 | inactive | 1.95 (≈ 4.66 µM) | 15.6 (≈ 37.3 µM) | 3.9 (≈ 9.31 µM) | –
10 | Cc1ccc(/C=N/NC(=O)c2c[nH]c3ccc(Cl)cc3c2=O)cc1 | – | – | inactive | – | inactive | – | inactive | inactive | – | – | 20.4 | – | 10.3 | 12.1 | – | – | – | – | – | inactive
11 | COc1cc(/C=N/NC(=O)c2c[nH]c3cc(Cl)ccc3c2=O)cc(OC)c1OC | inactive | inactive | inactive | inactive | inactive | 6.24 (≈ 15 µM) | 42.65 mm | inactive | – | – | – | – | – | – | – | – | – | – | – | –
12 | Cc1nc(-c2cccc(Cl)c2)ccc1C(=O)N/N=C/c1ccc(F)cc1 | inactive | inactive | inactive | inactive | inactive | 3.12 (≈ 8.48 µM) | 52.34 mm | inactive | – | – | – | – | – | – | – | – | – | – | – | –
13 | C[C@@H]1[C@H](O)[C@@H](C)/C=C/C=C/C=C/C=C/C=C/C=C/C=C/[C@H](O[C@@H]2O[C@H](C)[C@@H](O)[C@H](N)[C@@H]2O)C[C@@H]2O[C@](O)(C[C@@H](O)C[C@@H](O)[C@H](O)CC[C@@H](O)C[C@@H](O)CC(=O)O[C@H]1C)C[C@H](O)[C@H]2C(=O)O [AMPHOTERICIN B] | – | – | – | – | – | – | – | – | – | – | – | – | 23.7 | 25.4 | – | – | – | 0.98 (≈ 1.06 µM) | 1.95 (≈ 2.11 µM) | –
14 | NNC(=O)c1ccncc1 [ISONIAZID] | – | – | – | – | – | 0.75 (≈ 5.47 µM) | inactive | – | – | – | – | – | – | – | – | – | – | – | – | –
15 | Cc1ccc(/C=N/NC(=O)c2c[nH]c3cc(Cl)ccc3c2=O)cc1 | – | – | – | – | – | – | inactive | inactive | 62.5 (≈ 184 µM) | 14.4 | 13.9 | 62.5 (≈ 184 µM) | 13.7 | 14.5 | 15 | inactive | 62.5 (≈ 184 µM) | 62.5 (≈ 184 µM) | 62.5 (≈ 184 µM) | inactive
16 | Cc1nc(-c2cccc(Cl)c2)ccc1C(=O)N/N=C/c1ccc(Cl)cc1Cl | inactive | inactive | – | – | inactive | 6.24 (≈ 14.9 µM) | 41.98 mm | inactive | – | 11.4 | 19.3 | – | – | – | – | – | – | – | – | –
17 | COc1cc(/C=N/NC(=O)c2c[nH]c3ccc(Cl)cc3c2=O)cc(OC)c1OC | – | – | – | – | – | – | inactive | inactive | 7.81 (≈ 18.8 µM) | 17.3 | 18.4 | 15.6 (≈ 37.6 µM) | 18.1 | 16.3 | 19.3 | inactive | 3.9 (≈ 9.38 µM) | 31.2 (≈ 75.2 µM) | 7.81 (≈ 18.8 µM) | inactive
18 | Cc1nc(-c2ccc(Cl)cc2)ccc1C(=O)N/N=C/c1ccc(F)cc1 | inactive | inactive | inactive | inactive | inactive | 6.24 (≈ 17 µM) | 40.31 mm | inactive | – | – | – | – | – | – | – | – | – | – | – | –
19 | COc1ccc(/C=N/NC(=O)c2c[nH]c3ccc(Cl)cc3c2=O)cc1OC | – | – | – | – | – | 25 (≈ 64.7 µM) | 31.25 mm | inactive | 3.9 (≈ 10.1 µM) | 17.2 | 19.1 | 15.6 (≈ 40.5 µM) | 18.4 | 16.9 | 21.3 | inactive | 1.95 (≈ 5.05 µM) | 15.6 (≈ 40.5 µM) | 7.81 (≈ 20.2 µM) | –
